S1P1 ag pot: S1P1 agonists and agonism potentiators, primary screen, cell-based, primary and confirmation screens, CRE-bla reporter | 56,000 tested, 0.57% active | S1P1 CRE-bla cells, forskolin, beta-lactamase FRET, potentiator mode; S1P1 agonist co-added at EC20, 2 nM; 100% = saturating reference agonist, 0% = basal | activation, % at 9.5 µM;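 active = activation above a cutoff set at the mean activation of all tested compounds plus 3 SD, cut at about 54% in these data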;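 also: forskolin at 4 µM as EC80 and the EC20 agonist is SEW2871; 100% = SEW2871 at its EC100 plus forskolin at EC80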
Hsp90 inh: tumor Hsp90 inhibitors, primary screen, cell lysate, fluorescence polarization, NCI-N417 lysate; Heat shock protein HSP 90-alpha (Homo sapiens), P07900; Cy3B-geldanamycin FP displacement; inhibition, % at 30 µM; 64,000 tested, 0.35% active; AID 429, 2006;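 active = inhibition above 50%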;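 also: 0% = tracer plus lysate wells and 100% = tracer alone without lysate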
S1P3 ag: human S1P3 receptor agonists, primary screen, cell-based, primary and confirmation, NFAT-BLA reporter; activation, % at 4.5 µM; 60,000 tested, 0.1% active; AID 373, 2006; S1P3 NFAT-BLA reporter cells, agonism, FRET ratio; relative to 1 µM S1P, basal subtracted;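 active = activation above the screen-wide mean plus 3 SD, cut at about 4.5% in these data, passing the limit was not always enough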
Target sequence (Q99500 whole entry, looked up): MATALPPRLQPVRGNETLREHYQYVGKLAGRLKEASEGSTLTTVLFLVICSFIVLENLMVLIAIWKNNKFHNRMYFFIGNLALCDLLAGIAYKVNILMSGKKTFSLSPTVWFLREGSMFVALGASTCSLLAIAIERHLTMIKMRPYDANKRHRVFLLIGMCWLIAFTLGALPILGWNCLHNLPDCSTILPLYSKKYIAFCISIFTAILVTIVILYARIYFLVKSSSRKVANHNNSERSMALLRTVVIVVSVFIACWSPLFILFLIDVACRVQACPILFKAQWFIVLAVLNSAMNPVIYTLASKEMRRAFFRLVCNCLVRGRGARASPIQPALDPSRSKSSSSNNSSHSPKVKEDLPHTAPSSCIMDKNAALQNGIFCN
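Assay system: stable CHO line with human S1P3, Gα16, NFAT-BLA reporter; Detection: FRET β-lactamase substrate fluorescence, excitation 405 nm, 460/535 nm emission ratio, background-subtracted; Read-out: percent activation versus median 1 µM S1P response, basal-subtracted, per plate; Incubation: cells plated overnight, compound 4 h 37 °C, substrate 2 h RT.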
Spn MK inh: S. pneumoniae MK inhibitors, primary screen, biochemical, PK/LDH-coupled NADH absorbance. mevalonate kinase [Streptococcus pneumoniae D39]. 65,000 tested, 0.48% active. purified MK, PK/LDH-coupled NADH absorbance 340 nm. AID 555, 2006. inhibition, % at 10 µM;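 active = ranked among the strongest by inhibition in the single 10 µM screen, a fixed top-ranked set picked for dose follow-up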
Spn DPM-DC inh: S. pneumoniae DPM-DC inhibitors, primary screen, biochemical, PK/LDH-coupled NADH fluorescence | 65,000 tested, 0.49% active | calls only at 10 µM | diphosphomevalonate decarboxylase (Streptococcus pneumoniae D39) | purified DPM-DC;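 active = the 320 compounds with the highest percent inhibition in the single-dose primary screen, excluding strongly autofluorescent ones, cut at about 32% in these data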;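 also: kinetic rate of NADH fluorescence loss reporting ADP formed by the decarboxylase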
PMK inhibit: S. pneumoniae PMK inhibitors, primary screen, biochemical, mevalonate pathway, pilot trial included | purified PMK, PK/LDH-coupled NADH absorbance 340 nm | inhibition, % at 10 µM | 65,000 tested, 0.49% active;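 active = top-ranked compounds by inhibition in the single 10 µM screen, taking a fixed number of the strongest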;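 also: 0% = full reaction with DMSO carrier and 100% = background rate without enzyme reaction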
* marks the source's active call; other numbers are inactive results; i = inactive; . = no result given; + = active, no number; [ ] = remark or other dose. In the library only some 2.2% were active in any assay of this set; here they are far more common.

SMILES	S1P1 ag pot	Hsp90 inh	S1P3 ag	Spn MK inh	Spn DPM-DC inh	PMK inhibit
CCCc1cc(C(=O)Nc2cc(OC)c(Cl)cc2OC)no1	-6	-2	-1	4	i	2
CCOC(=O)c1cc2c(=O)n3cccc(C)c3nc2n(CCc2ccccc2)c1=N	-19	2	-1	4	+[fluoresces]	5
O=C(O)COc1cccc2nsnc12	-7	-8	-2	10	i	13
CCn1c(SCC(=O)Nc2ccc(NC(C)=O)cc2)nnc1C1CC1	-40	-2	1	7	i	19
Cc1ccc(-c2cc(-c3ccc(Cl)cc3)c(C#N)c(N)n2)o1	-216	-6	5.9*	13	.	0
O=c1[nH]c(NCc2ccccc2)nc2c1CCC2	-7	-3	0	9	i	2
CC1Cc2ccccc2N1c1ncnc2nc[nH]c12 (stereo not drawn)	93*	20	0	12	i	8
COc1ccc(CN2C(=O)c3cccnc3C2Nc2cc(Cl)c(OC)cc2OC)cc1 (stereo not drawn)	3	-7	0	57*	i	15
CC(C)(CC(=O)N1CCN(c2ccc(Cl)cc2)CC1)CC1=NS(=O)(=O)c2ccccc2N1	63*	-10	-1	7	i	1
CCC(NC(=O)Nc1nnc(C(F)(F)F)s1)(C(F)(F)F)C(F)(F)F	112*	-2	-10	1	i	0
Cc1ccc(-c2nc3cc(N)ccc3o2)cc1	-18	-3	-1	10	.	5
N#CCCS(=O)(=O)c1nnnn1-c1ccccc1	70*	0	-1	0	i	15
CCC1SC(=NC(=O)c2ccc(Cl)c(Cl)c2)NC1=O (stereo not drawn)	-13	-1	0	1	i	5
O=S(=O)(NCc1ccncc1)c1ccc(Br)s1	110*	0	-1	3	i	0
CN(C(=O)C1CCOC1)c1nnc(-c2cnccn2)s1 (stereo not drawn)	-8	-2	0	0	i	14
Clc1ccc(CSc2nnc(-c3ccncc3)o2)c(Cl)c1	76*	-2	1	0	i	12
Cc1nn(-c2ccccc2)c2sc(C(=O)O)cc12	.	-4	.	7	i	1
CCOC(=O)CSc1nnc(N)s1	-18	-3	0	0	i	17
Cc1cccc(N(CC(=O)NC2CCCC2)C(=O)CCCC(=O)Nc2ccccn2)c1	34	1	-1	0	i	17
COc1cccc2c1C(=O)c1c(O)c3c(c(O)c1C2=O)C[C@@](O)(C(=O)CO)C[C@@H]3O[C@H]1C[C@H](N)[C@H](O)[C@H](C)O1	-20	73*	1	6	i	8
Cc1cc(O)c(C(C)C)cc1N=C1CSC(=O)N1	-4	-4	3	i	i	3
Cc1occc1C(=O)NC(C)C(C)(C)C (stereo not drawn)	8	80*	-2	14	i	6
Cc1ccc(N(CC(=O)N2CCN(C3CCCCC3)CC2)S(=O)(=O)c2cccnc2)cc1	10	1	0	1	i	10
O=C(Nc1ccc(Oc2ccccc2)cc1)c1cnc2n(c1=O)CCS2	94*	-4	-1	2	i	3
Cc1ccc2oc(=O)c3cnn(CC(=O)NC4CCN(Cc5ccccc5)CC4)c3c2c1	2	-4	0	3	+	5
NC(N)=NCCSSCCN=C(N)N	.	1	.	.	.	.
Cc1ccc(-c2cc(-c3ccc(C)o3)nc(N)c2C#N)cc1	-125	-2	1	12	.	0

Source: PubChem (several laboratories)
